mIAP activ: activators of mouse IAP, primary screen, biochemical, luminescence, uHTS. intestinal alkaline phosphatase [Mus musculus]. muIAP, CDP-Star luminescence, 30 min; stronger effect = higher value; 1 = vehicle-only enzyme signal, 0 = enzyme-free wells. activation factor at 10 µM. 0.24% of 330,000 active. AID 2805, 2010;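 active means activation factor of at least 2 at 20 µM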
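also added = chemiluminescent substrate CDP-Star | test system = mouse IAP enzyme | signal = chemiluminescence readout | compound = DMSO-dissolved test compounds | incubation = 30 min at room temperature | benchmarks = DMSO wells, no-enzyme wells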
hIAP inh: human IAP inhibitors, primary screen, biochemical, luminescence, uHTS; 0.12% of 330,000 active; Intestinal-type alkaline phosphatase (Homo sapiens), P09923; purified IAP, CDP-Star luminescence, 30 min; inhibition, % at 10 µM;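 active means inhibition reaching a set limit with compound at 10 µM in the primary screen, cut at about 35% in these data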;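 further: plate controls were DMSO wells with enzyme for no effect and no-enzyme buffer wells for full effect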
Target sequence (P09923 whole entry, looked up): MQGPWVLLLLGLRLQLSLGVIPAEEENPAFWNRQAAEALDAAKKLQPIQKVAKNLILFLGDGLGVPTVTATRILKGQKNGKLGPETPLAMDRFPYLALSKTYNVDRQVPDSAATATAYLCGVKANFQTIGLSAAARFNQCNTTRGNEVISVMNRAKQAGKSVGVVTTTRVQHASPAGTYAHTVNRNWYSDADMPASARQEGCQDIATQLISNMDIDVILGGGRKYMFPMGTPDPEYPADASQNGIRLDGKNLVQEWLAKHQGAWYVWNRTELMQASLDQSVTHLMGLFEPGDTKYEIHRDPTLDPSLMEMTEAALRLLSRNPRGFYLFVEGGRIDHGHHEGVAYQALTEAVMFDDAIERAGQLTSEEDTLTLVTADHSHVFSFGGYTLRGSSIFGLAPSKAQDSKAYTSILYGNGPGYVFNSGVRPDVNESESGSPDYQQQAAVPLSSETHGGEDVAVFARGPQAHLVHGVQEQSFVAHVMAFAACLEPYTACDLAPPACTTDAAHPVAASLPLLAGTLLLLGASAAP
hIAP activ: human IAP activators, primary screen, biochemical, luminescence, uHTS | purified human IAP, CDP-Star luminescence, 30 min; stronger effect = higher value; 1 = vehicle-only enzyme, 0 = enzyme-free background | 0.16% of 330,000 active | activation factor at 10 µM | AID 2524, 2010 | Intestinal-type alkaline phosphatase (Homo sapiens), P09923;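 active means activation factor of the enzyme at least 2-fold when tested at 20 µM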
bIAP inhibitor: bovine intestinal alkaline phosphatase inhibitors, primary screen, selectivity assay for TNAP inhibitor project, biochemical, bovine IAP, CDP-star luminescence | alkaline phosphatase, intestinal [Bos taurus] | purified bovine IAP, 30 min | inhibition, % at 20 µM | 190,000 tested, under 10 active | AID 1019, 2008;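 active means over 50% inhibition of intestinal alkaline phosphatase at 20 µM in the single-dose screen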
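Assay system – bovine IAP enzyme · Quantity – bovine IAP at 1/65,000,000 final dilution · Detection – CDP-star luminescence signal · Times – 30 min reaction at room temperature · Also added – CDP-star substrate at 30 µM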
mIAP inh: inhibitors of mouse IAP, primary screen, biochemical, luminescence, uHTS; purified mouse IAP, CDP-Star luminescence, 30 min; inhibition, % at 10 µM; 0.2% of 330,000 active;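 active means inhibition of at least 40% at 10 µM in the primary screen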;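 further: plate controls were DMSO with enzyme for no effect and no enzyme wells for full effect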
bIAP activator: bovine intestinal alkaline phosphatase activators, primary screen, biochemical, bovine IAP, CDP-star luminescence | purified bovine IAP, 30 min; stronger effect = higher value; fold of DMSO-control signal, blank-subtracted | alkaline phosphatase, intestinal [Bos taurus] | 0.17% of 200,000 active | AID 1016, 2008 | activation factor at 20 µM;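 active means activation factor of 2 or more at 20 µM, a signal rise over negative controls twice the positive control's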
hIAP act conf: human IAP activators, confirmation, biochemical, luminescence, single concentration, uHTS hits. shares compounds with hIAP activ. purified IAP, CDP-Star luminescence, 30 min; stronger effect = lower value. activation (%Activity, negative = activation), % at 8.3 µM. 10% of 880 active;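 active means at least twofold enzyme activation in any of six single-dose repeats, which the averaged readout prints as negative percent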
* hit, by the source's call; x = no result shown. This is a sample that favours compounds with a hit; in the whole collection about 0.72% have one here.

SMILES	mIAP activ	hIAP inh	hIAP activ	bIAP inhibitor	mIAP inh	bIAP activator	hIAP act conf
COc1cc(CCC(=O)N2CCN(c3cccc(C)c3C)CC2)cc(OC)c1OC	0.95	-10	1.1	x	5	x	x
N#C/C(=C/c1ccc(-c2ccc(S(N)(=O)=O)cc2)o1)C(=O)Nc1ccccc1	0.72	-5	1	2	28	1	x
Cc1ccc(OCc2cc(C(=O)NC3CCCCC3)no2)cn1	1.1	-17	1.2	x	-6	x	x
O=C(COC(=O)c1ccccc1NCCO)NCc1cccs1	0.98	-2	1	x	2	x	x
Cc1ccc(NC(=O)CCC(=O)NNC(=S)Nc2ccc(F)cc2F)cc1C	1	-123	2.2*	x	0	x	7
CC(O)c1nc2ccccc2n1C/C=C/c1ccccc1 (stereo unspecified)	0.94	-8	1.1	-1	6	1	x
CC(=O)CCc1ccc(Oc2nc(-c3cccnc3)nc3ccccc23)cc1	0.86	36*	0.64	-13	14	1.1	42
COC(=O)c1[nH]c2ccccc2c1NC(=O)CNC1CCCCC1	0.96	53*	0.47	4	4	1	-32
Cc1cc([N+](=O)[O-])nn1CC(=O)NNC(=S)Nc1ccc(F)cc1	0.99	-111	2.1*	-24	1	1.2	6
COc1ccc(C2CC(c3ccccc3)=NN2c2ccc(C(N)=O)cc2)cc1 (stereo unspecified)	2.8*	-6	1.1	x	-183	x	x
COc1cc(C2c3c(-c4ccccc4O)n[nH]c3C(=O)N2Cc2ccco2)cc(OC)c1OC (stereo unspecified)	0.94	-92	1.9	x	6	x	x
CCN(CC)c1ccc(N=Nc2nn(C)c(C)c2[N+](=O)[O-])cc1	0.67	47*	0.53	24	33	0.8	35
C=C1c2cccc(C(F)(F)F)c2O[C@H](C(=O)OCC)[C@H]1OC	1	x	x	x	-2	x	x
Cc1nc2c3ccccc3nc(NNC(=O)CCC(=O)N3CCCC(C)C3)n2n1 (stereo unspecified)	0.86	-154	2.5*	x	14	x	-42*
Cc1ccc2c(c1)C1C=CCC1C(C(=O)O)N2 (stereo unspecified)	x	x	x	7	x	0.9	x
Cc1nn(C)c(C)c1CNC(=O)Nc1cccc(Cl)c1	1.2	-11	1.1	-4	-23	1	x
Cc1cccc(OCC(=O)NNC(=O)CCCCC(=O)NNC(=O)COc2cccc(C)c2)c1	0.86	-224	3.2*	x	14	x	-33
O=c1ccc2cc(O)c(O)cc2o1	0.61	40*	0.6	1	39	1	-18
CCOc1ccc2oc(C(=O)NNC(=O)c3ccccc3O)c(C)c2c1	0.78	-137	2.4*	x	22	x	-37
CCOc1ccc(C(=O)NCC(=O)N2CCCC2)cc1	0.95	0	1	x	5	x	x
O=C(NC1CCCC1)c1ccc2c(c1)N(Cc1ccc(F)cc1)CCS2	1.1	39*	0.61	x	-14	x	-67
O=c1oc(-c2ccc(O)c(O)c2)cc2cccc(O)c12	0.77	13	0.87	x	23	x	x
Cc1nc(S/C(=C\c2ccc(OCc3ccccc3Cl)cc2)C(=O)O)n[nH]1	0.89	-113	2.1*	-10	11	1.1	-48
CC(OC(=O)c1ccc(Cl)cc1)C(=O)NCC1CCCCC1 (stereo unspecified)	0.97	9	0.91	x	3	x	x
Cc1ccnc(Nc2nc(-c3ccc(O)c(O)c3)cs2)c1	0.66	-4	1	x	34	x	x
SMILES	mIAP activ	hIAP inh	hIAP activ	bIAP inhibitor	mIAP inh	bIAP activator	hIAP act conf
O=C(NC1CCCc2ccccc21)N[C@@H](Cc1ccccc1)C(=O)O (stereo partly specified)	0.97	-12	1.1	x	3	x	x
Cn1cc(C(=O)NS(=O)(=O)Nc2ccc(Br)cc2)c2ccccc21	0.99	38*	0.62	x	1	x	-7
CC(=O)c1ccc(NC(=O)C(C)Sc2nnc(C3CCCCC3)o2)cc1 (stereo unspecified)	1	-21	1.2	x	0	x	x
O=C(O)c1ccccc1NS(=O)(=O)c1ccc2c3c(cccc13)C(=O)N2	0.92	15	0.85	5	8	0.9	x
FC(F)Oc1ccc(NC(=S)NCc2ccccc2)cc1	1.7	-8	1.1	13	-65	0.9	x
OC(c1nc2ccccc2[nH]1)C(O)c1nc2ccccc2[nH]1 (stereo unspecified)	1	-146	2.5*	x	0	x	-4
C/C(=N\NC(=O)C1CC1)c1ccccc1Br	1	35*	0.65	x	-2	x	-30
Cc1n[nH]c(C)c1S(=O)(=O)N1CCN(S(=O)(=O)c2ccccc2C#N)CC1	0.91	3	0.97	x	9	x	x
COc1ccc(OC)c(NC(=O)c2cc(-c3cc(C)c(C)cc3O)n[nH]2)c1	1	-117	2.2*	x	-1	x	6
COc1ccc(S(=O)(=O)Nc2cc3c4c(c2)CCN4C(=O)CC3)cc1OC	1	-2	1	x	-3	x	x
COc1cccc(-c2nc(CS(=O)(=O)CC(=O)Nc3cc(OC)ccc3OC)c(C)o2)c1	0.97	36*	0.64	x	3	x	31
CNC[C@@H]1Oc2c(NC(=O)Nc3ccccc3)cccc2C(=O)N([C@@H](C)CO)C[C@H]1C	1	-9	1.1	x	0	x	x
O=C(Cn1nnc2ccccc2c1=O)NCCc1ccc(Cl)cc1Cl	0.91	37*	0.63	14	9	0.9	8
O=C(NNC(=O)c1ccccc1O)c1cc2ccccc2o1	0.73	-137	2.4*	x	27	x	-41
O=C(NCCCN1CCCC1=O)c1cccc(S(=O)(=O)Nc2ccccc2Cl)c1	1	14	0.85	x	-4	x	x
CCn1c2ccccc2c2cc(NC(=O)c3coc(=O)c(Br)c3)ccc21	0.85	42*	0.58	x	15	x	39
CC(=O)N[C@@H](C)C(=O)N1CCN(S(=O)(=O)c2ccc(Cl)cc2)CC1	0.95	-177	2.8*	-4	5	1	-38
CCN(CC)C(=O)c1[nH]cnc1C(=O)NC1CCN(C(=O)OC(C)(C)C)CC1	1.1	-17	1.2	x	-6	x	x
